Tests used:
NCI-H157 = experiment: Growth inhibition of human NCI-H157 cells at 100 uM after 48 hrs by SRB assay; type: functional; details: NCI-H157, 48 h, read-out: GI
Outline: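 H-157 cells seeded at 10⁴ cells per well and grown at 37 °C under 5% CO₂ to a monolayer within 24 h. Compound added, with a vincristine standard and a cells-plus-media blank, for 48 h. Cells fixed in 50% ice-cold TCA (4 °C, 1 h), washed 5× with PBS, stained with 0.4% w/v SRB in 1% acetic acid (30 min, RT), rinsed, and dye solubilized in 10 mM Tris base. A490 read minus A630 background; triplicate.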

[1] = target: Urease (Canavalia ensiformis) (UniProt P07374); experiment: Inhibition of jack bean urease using urea as substrate assessed as reduction in ammonia production at 1 mM after 30 mins by indophenol method
Urease (Canavalia ensiformis), sequence (P07374 whole entry, looked up): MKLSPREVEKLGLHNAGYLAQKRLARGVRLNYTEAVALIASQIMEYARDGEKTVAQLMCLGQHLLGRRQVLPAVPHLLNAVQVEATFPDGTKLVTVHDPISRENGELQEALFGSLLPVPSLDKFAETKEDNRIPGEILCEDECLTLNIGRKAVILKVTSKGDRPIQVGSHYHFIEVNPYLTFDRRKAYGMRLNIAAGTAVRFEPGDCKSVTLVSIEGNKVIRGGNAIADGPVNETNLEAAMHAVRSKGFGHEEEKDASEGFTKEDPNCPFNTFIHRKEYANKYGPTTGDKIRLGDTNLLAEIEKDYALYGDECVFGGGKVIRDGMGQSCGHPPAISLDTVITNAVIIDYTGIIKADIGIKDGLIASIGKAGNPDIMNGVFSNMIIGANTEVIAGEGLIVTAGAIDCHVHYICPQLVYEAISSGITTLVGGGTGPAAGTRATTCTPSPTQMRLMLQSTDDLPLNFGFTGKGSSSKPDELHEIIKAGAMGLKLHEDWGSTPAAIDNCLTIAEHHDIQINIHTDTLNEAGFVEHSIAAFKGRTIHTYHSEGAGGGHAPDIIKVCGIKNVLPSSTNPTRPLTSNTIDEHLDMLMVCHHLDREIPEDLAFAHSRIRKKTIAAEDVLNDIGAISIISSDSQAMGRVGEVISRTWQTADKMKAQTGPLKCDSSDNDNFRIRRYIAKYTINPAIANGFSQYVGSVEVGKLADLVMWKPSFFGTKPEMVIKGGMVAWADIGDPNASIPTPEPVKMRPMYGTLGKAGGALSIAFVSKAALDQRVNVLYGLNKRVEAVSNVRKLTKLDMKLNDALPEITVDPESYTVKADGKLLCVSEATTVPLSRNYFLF

Urease = Urease (Canavalia ensiformis, UniProt P07374); experiment: Inhibition of jack bean urease using urea as substrate assessed as reduction in ammonia production after 30 mins by indophenol method
Urease, sequence (P07374 whole entry): as the sequence (P07374 whole entry, looked up) above
Outline: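 Compounds were first screened, and those giving at least 50% inhibition went on to dose-response testing. For each, 7–9 serial dilutions were made in assay buffer, and curves were run under the same conditions as the initial screen.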

Row | SMILES | inhibition of growth at 100 µM (NCI-H157) [%] | inhibition [1] [%] | IC50 (Urease) [µM]
1 | O=C(NC(=S)NCc1ccccc1Cl)c1cccc(Cl)c1 | 27.6 | 27.4 | 
2 | O=C(NC(=S)Nc1ccc(Cl)c(Cl)c1)c1cccc(Cl)c1 | 39.4 | 36.7 | 
3 | O=C(NC(=S)Nc1cc(Cl)c(Cl)cc1Cl)c1cccc(Cl)c1 | 43.3 |  | 7.41
4 | O=C(NC(=S)Nc1c(Cl)cccc1Cl)c1cccc(Cl)c1 | 42.2 |  | 5.38
5 | O=C(NC(=S)NCc1ccccc1)c1cccc(Cl)c1 | 40.5 |  | 16.4
6 | CC[C@]1(O)C[C@H]2CN(CCc3c([nH]c4ccccc34)[C@@](C(=O)OC)(c3cc4c(cc3OC)N(C=O)[C@H]3[C@@](O)(C(=O)OC)[C@H](OC(C)=O)[C@]5(CC)C=CCN6CC[C@]43[C@@H]65)C2)C1 [VINCRISTINE] | 74.6 |  | 
7 | O=C(NC(=S)Nc1ccc(Cl)cc1Cl)c1cccc(Cl)c1 | 38.9 |  | 1.34
8 | O=C(NC(=S)Nc1cccc2ccccc12)c1cccc(Cl)c1 | 42.2 | 37.1 | 
9 | O=C(NC(=S)Nc1ccc([N+](=O)[O-])cc1)c1cccc(Cl)c1 | 32.7 | 28.1 | 
10 | O=C(NC(=S)Nc1ccc([N+](=O)[O-])cc1[N+](=O)[O-])c1cccc(Cl)c1 | 36.1 | 23.1 | 
11 | O=C(NC(=S)Nc1cccc(Cl)c1Cl)c1cccc(Cl)c1 | 50.7 |  | 1.92
12 | O=C(NC(=S)Nc1ncccn1)c1cccc(Cl)c1 | 57.2 |  | 2.11
13 | O=C(NC(=S)Nc1c(Cl)c(Cl)cc(Cl)c1Cl)c1cccc(Cl)c1 | 45.5 | 32.7 | 
14 | O=C(NC(=S)Nc1ccc(F)cc1)c1cccc(Cl)c1 |  |  | 2.91
15 | O=C(NC(=S)Nc1ccccc1)c1cccc(Cl)c1 | 45.2 |  | 3.24
16 | O=C(NC(=S)Nc1ccccc1C(F)(F)F)c1cccc(Cl)c1 | 36.9 |  | 5.58
17 | O=C(NC(=S)Nc1cccc(C(F)(F)F)c1)c1cccc(Cl)c1 | 48.9 |  | 2.86
18 | O=C(NC(=S)Nc1cccc(Br)c1)c1cccc(Cl)c1 | 32.4 |  | 20.1
19 | CCCCc1ccc(NC(=S)NC(=O)c2cccc(Cl)c2)cc1 | 47.7 | 36.9 | 

Row | SMILES | inhibition of growth at 100 µM (NCI-H157) [%] | inhibition [1] [%] | IC50 (Urease) [µM]
20 | O=C(NC(=S)Nc1cccc(Cl)c1)c1cccc(Cl)c1 | 52.9 | 29.1 | 
21 | CCc1cccc(CC)c1NC(=S)NC(=O)c1cccc(Cl)c1 | 41.2 |  | 12.6
22 | O=C(NC(=S)N(C1CCCCC1)C1CCCCC1)c1cccc(Cl)c1 | 47.8 | 29.9 | 
23 | COc1ccccc1NC(=S)NC(=O)c1cccc(Cl)c1 | 42.8 |  | 3.79
24 | CN(C(=S)NC(=O)c1cccc(Cl)c1)c1ccccc1 | 45.1 |  | 17.5
25 | Cc1cccc(NC(=S)NC(=O)c2cccc(Cl)c2)c1C | 41.7 |  | 4.45
26 | O=C(NC(=S)Nc1cc(Cl)ccc1Cl)c1cccc(Cl)c1 | 46.6 |  | 9.72
27 | O=C(NC(=S)Nc1ccc(C(F)(F)F)cc1)c1cccc(Cl)c1 | 44.6 |  | 7.04
28 | O=C(NC(=S)Nc1ccc(Cl)cc1)c1cccc(Cl)c1 | 52.6 |  | 11.7
29 | O=C(NC(=S)Nc1ccccc1[N+](=O)[O-])c1cccc(Cl)c1 | 36.4 |  | 8.59
30 | O=C(NC(=S)NC1CCCCC1)c1cccc(Cl)c1 | 48.5 |  | 14.3
31 | O=C(NC(=S)Nc1nc2ccccc2s1)c1cccc(Cl)c1 | 48.8 | 27.9 | 
32 | Cc1cc(C)c(NC(=S)NC(=O)c2cccc(Cl)c2)c(C)c1 | 43.7 |  | 1.23
33 | O=C(NC(=S)Nc1c(Cl)cc(Cl)cc1Cl)c1cccc(Cl)c1 | 60.9 |  | 3.64
34 | COc1cccc(NC(=S)NC(=O)c2cccc(Cl)c2)c1 | 42.2 | 21.7 | 
35 | O=C(NC(=S)Nc1ccc(Br)cc1Br)c1cccc(Cl)c1 | 38.2 |  | 6.32
36 | O=C(NC(=S)Nc1ccccc1Cl)c1cccc(Cl)c1 | 45.4 | 25.7 | 
37 | O=C(NC(=S)Nc1cc(Cl)cc(Cl)c1)c1cccc(Cl)c1 | 48.5 |  | 6.53
38 | Cc1ccc(NC(=S)NC(=O)c2cccc(Cl)c2)cc1 | 39.4 |  | 12.4

— ChEMBL document CHEMBL3826920, “Solution-phase microwave assisted parallel synthesis, biological evaluation and in silico docking studies of N,N'-disubstituted thioureas derived from 3-chlorobenzoic acid” (Bioorg Med Chem, 2016)
